Among the data in ChEMBL document CHEMBL1122371, “Inhibition of renin by angiotensinogen peptide fragments containing the hydroxy amino acid residue 5-amino-3-hydroxy-7-methyloctanoic acid” (J Med Chem, 1983) are Ki values, retold here.

SMILES strings stand for the structures.

For one assay, the target named is T1, Renin (Homo sapiens, UniProt P00797).
T1 sequence (P00797 whole entry): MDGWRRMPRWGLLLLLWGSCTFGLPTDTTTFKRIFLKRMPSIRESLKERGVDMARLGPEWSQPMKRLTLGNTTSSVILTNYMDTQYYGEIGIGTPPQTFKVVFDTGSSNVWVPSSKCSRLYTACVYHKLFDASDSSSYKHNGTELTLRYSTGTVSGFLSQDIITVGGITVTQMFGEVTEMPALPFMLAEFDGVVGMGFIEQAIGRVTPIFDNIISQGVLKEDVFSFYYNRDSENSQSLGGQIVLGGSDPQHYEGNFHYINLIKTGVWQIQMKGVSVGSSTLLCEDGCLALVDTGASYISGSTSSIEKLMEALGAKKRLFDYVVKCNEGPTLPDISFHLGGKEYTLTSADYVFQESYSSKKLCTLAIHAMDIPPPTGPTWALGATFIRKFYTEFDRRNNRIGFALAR
Put plainly: Inhibitory activity against human amniotic renin (competitive inhibition). Summed up: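 Angiotensin I generation is reported as nmol/unit enzyme/min for hog kidney renin and nmol/mL/h for human amniotic renin. Points are means of three determinations. Lines are fitted by linear regression, and Ki is the −[I] at their intersection.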

In a further assay the target is Renin (Sus scrofa). Briefly: Inhibitory activity against hog kidney renin (Non-competitive inhibition).

As to `COC(=O)[C@H](Cc1ccccc1)NC(=O)[C@@H](NC(=O)CC(O)CC(N)CC(C)C)C(C)C` (some centres undefined), the results for the inhibitory constant (Ki) at Renin and on Renin (Sus scrofa) were 95 µM and 170 µM, respectively.
Consider `COC(=O)[C@@H](Cc1ccccc1)NC(=O)[C@H](NC(=O)CC(O)CC(N)CC(C)C)C(C)C` (some centres undefined), for which the Ki at Renin is 1600 µM; on Renin (Sus scrofa), 1180 µM.

The term Ki denotes the dissociation constant of the complex between target and ligand, obtained from inhibition or displacement. Lower therefore signals higher affinity.
